Bioassay records (PubChem BioAssay)
STAT3 blocker = IL-6 driven STAT3 reporter inhibitors, primary screen, U3A cells, luciferase, luminescence, MLSCN library | IL-6 STAT3-luciferase reporter; host cell line lacks STAT1 | inhibition, % at 5.5 µM | 190,000 tested, 0.89% active | AID 862, 2007;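 active means inhibition above the mean inhibition across all screened compounds plus 3 SD, cut at about 44% in these data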
NF-kB neuron act = activators of NF-kB expression in neurons, primary screen, cell-based, HTS | human neuronal cells, NF-kB reporter expression; hits give high values | fold change at 12.5 µM | 190,000 tested, 1.6% active; in the data active means fold change above about 3.3
APP 5'UTR act = activators of APP 5'UTR luciferase reporter, primary screen, SH-SY5Y cells; SH-SY5Y APP 5'UTR luciferase reporter, luminescence; zero percent = DMSO vehicle wells; 190,000 tested, 1% active; activation, % at 2 µM;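 active means activation above a set limit, based on mean plus 3 SD of controls, cut at about 140% in these data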
STAT3 activator = IL-6 driven STAT3 reporter potentiators, primary screen, U3A cells, luciferase, luminescence, MLSCN library | IL-6 STAT3-luciferase reporter; 100% = signal with IL-6 EC80 alone | 190,000 tested, 0.91% active | AID 871, 2007 | activation (% of control), % at 5.6 µM;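 active means activation above the screen-wide mean of compound activation plus 3 SD, cut at about 130% in these data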
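Material: human STAT1-deficient U3A cells with stable STAT3-luciferase reporter / Probe or stimulus: IL-6 stimulus at 33 ng/mL final / Schedule: 1 h compound pre-exposure, 6 h IL-6 stimulation, 37 °C / Technique: luminescence / Read-out basis: percent of IL-6-only median luminescence / Control set: IL-6-only high control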
STAT1 blocker = STAT1 signaling inhibitors, primary screen, cell-based, HTS, luciferase reporter; 200,000 tested, 0.35% active; inhibition, % at 5.5 µM; NIH 3T3 STAT1-luciferase reporter, IFN-gamma, luminescence;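 active means inhibition above a set limit, the mean inhibition across all tested compounds plus 3 SD, cut at about 34% in these data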
STAT1 act = STAT1 signaling activators, primary screen, cell-based, HTS, luciferase reporter. NIH 3T3 STAT1-luciferase reporter, IFN-gamma, luminescence; 100% = IFN-gamma alone, no compound. 200,000 tested, 2.6% active. AID 932, 2007. activation (% of control), % at 5.5 µM;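 active means activation above the screen-wide mean activation plus 3 SD, cut at about 130% in these data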
Hits are given with their value; n = inactive; x = not tested or not shown. In the library only some 5.1% were active in any assay of this set; here they are far more common.

SMILES | STAT3 blocker | NF-kB neuron act | APP 5'UTR act | STAT3 activator | STAT1 blocker | STAT1 act
COc1ccc(OCC(=O)Nc2ccc(N3CCN(C(=O)c4ccco4)CC3)cc2)cc1 | n | n | n | n | n | n
CCOC1=C/C(=C/c2c(N)n3nc(S(=O)(=O)CC)sc3nc2=O)C=CC1=O | n | n | n | n | n | n
Nc1ccc(O)cc1C(=O)OCC(=O)c1ccc(C2CCCCC2)cc1 | n | 6.77 | n | n | n | n
CCn1c(=O)c2cc(C(=O)N3CCOCC3)sc2c2ccccc21 | n | n | n | n | n | n
O=C(Nc1ccc(F)cc1)c1cnc(-c2ccccc2)nc1-c1ccccc1 | n | n | n | n | n | 133
Cc1nc(-c2ccc(C(=O)Nc3ccccc3F)cc2)cs1 | 87.9 | 3.4 | n | n | 74.8 | n
Cc1cc(Nc2ccccc2)n(CCO)n1 | n | n | n | n | n | n
CC(C)N=C1NN=C(c2ccc(F)cc2)CS1 | n | 3.5 | 136 | n | n | n
O=C1CC(c2ccccc2)CC(O)=C1C=Nc1ccccc1 (stereo not given) | n | n | n | n | n | n
O=C(O/N=C/c1ccc2c(c1)OCO2)c1ccccc1Cl | n | 3.7 | n | n | n | n
O=C(c1cccc(F)c1)N1CCN(Cc2c[nH]c3ccccc23)CC1 | n | n | n | 168.2 | n | n
COc1cccc(CNc2ccc(Br)cn2)c1O | n | 6.26 | 151.6 | n | n | n
CCc1sc(C(=O)N2CCc3ccccc32)cc1C | n | 8.3 | 189 | n | n | 134
COc1cccc(NC(=O)c2ccc(NC(=O)C3CC(=O)OC34CCCCC4)cc2)c1 (stereo not given) | n | x | n | n | n | n
O=c1cnnc(Nc2ccc(F)cc2)[nH]1 | n | n | n | n | n | n
Cc1cc(C)nc(NS(=O)(=O)c2ccc(NC(=O)c3cccs3)cc2)n1 | n | n | n | n | n | n
O=C(c1ccc(Cl)s1)N1CCc2ccccc21 | n | n | n | n | n | 144
CCOC(=O)c1sc(Nc2nc3c(OC)cccc3s2)nc1C | n | n | n | 135.7 | n | n
O=C(N/N=C/c1c[nH]c2ccccc12)c1ccn(Cc2ccc(Cl)cc2)n1 | n | n | n | 135 | n | n
COc1cc(NC(=O)c2cccs2)c(C(=O)OCC(=O)c2cc(C)n(-c3ccc(F)cc3)c2C)cc1OC | n | n | n | n | n | n
Cc1cccc(C(=O)Nc2sc3c(c2C#N)CCCCC3)c1 | n | 3.56 | 178.3 | n | n | n
COc1ccc(OCc2cccc(C(=O)NN)c2)cc1 | 98 | n | n | n | 65 | n
Cc1ccc(OCCn2c(=O)n(C)c3ccccc32)cc1 | n | n | n | n | n | 150
O=[N+]([O-])c1ccc(Cc2nnc(-c3ccccc3Cl)o2)cc1 | n | 3.6 | 166 | n | n | n
COCC(C)n1c(SCC(=O)N(C)C2CCS(=O)(=O)C2)nc2ccccc2c1=O (stereo not given) | n | n | n | n | n | n
SMILES | STAT3 blocker | NF-kB neuron act | APP 5'UTR act | STAT3 activator | STAT1 blocker | STAT1 act
O=C(Oc1ccc2ccccc2c1Cl)N1CCCC1 | n | 5.09 | 143.1 | n | n | 143.8
O=c1cc(-c2ccc3c(c2)OCCO3)oc2ccc(Cl)cc12 | n | 7.2 | 214 | n | n | 142
O=C(Nc1nccs1)c1cnccn1 | n | n | n | n | n | n
Cn1cc(CNCc2cn[nH]c2-c2ccc(F)cc2)c(-c2ccc3c(c2)OCCO3)n1 | n | n | n | n | n | n
CCCOc1ccc(/C=N/NC(=O)CSCc2ccc([N+](=O)[O-])cc2)cc1OCC | n | n | n | n | n | n
Cn1c(=N)n(CC(=O)c2ccc(Br)s2)c2ccccc21 | n | n | 197 | 167 | n | 146
CCOC(=O)c1ccc2nc(C)c3c(c2c1)OC(C)C3 (stereo not given) | n | n | n | n | n | n
